One experiment has as its system A-375. Description: Antiproliferative activity against human A-375 cells assessed as inhibition of cell growth incubated for 72 hrs by MTS assay. The following applies: A-375, 72 h.
The subject of a further experiment is MDA-MB-231. Description: Antiproliferative activity against human MDA-MB-231 cells assessed as inhibition of cell growth incubated for 72 hrs by MTS assay. It is filed as functional, cell-based. The following applies: MDA-MB-231, 72 h. The method, boiled down:
(§1)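 Cells seeded at 3,000–8,000 per well according to growth rate and incubated overnight. They were then exposed to compounds over 3 nM–100 μM for 72 h, four replicates per concentration. MTS added, 1.5 h in the dark at 37 °C, absorbance read at 490 nm. IC50 normalized to untreated cells and fitted by nonlinear regression.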
Background: Tetrazolium dyes change colour on reduction, which living cells bring about.

Experiment [1] in a line: Antiproliferative activity against human EU-1 cells assessed as inhibition of cell growth incubated for 44 hrs by WST assay. The following applies: EU-1, 44 h. It is filed as functional, cell-based. The method, boiled down: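 Pediatric ALL-derived EU-1 cells grown in RPMI 1640 with 10% FBS, 2 mmol/L L-glutamine and penicillin/streptomycin at 37 °C, 5% CO2. Compounds given at graded concentrations for 44 h. WST (25 μg/well) then added for a further 4 h. OD read at 450 nm against a 620 nm reference, with cell-free wells for background.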

Experiment [2] concerns CWR22R. The experiment can be described thus: Antiproliferative activity against human 22Rv1 cells assessed as inhibition of cell growth incubated for 72 hrs by MTS assay. It is filed as functional, cell-based. As to conditions: 22Rv1, 72 h. Summed up: as §1
The subject of experiment [3] is CWR22R. The experiment can be described thus: Inhibition of colony formation in human 22Rv1 cells assessed as reduction in number of clonogenic cells incubated for 14 days and subsequent media replacement with compound for every 3 days by crystal violet staining based microscopic analysis. It is filed as functional, cell-based. The following applies: dose 1-10 µM, time 14.0 day. The method, boiled down:
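22Rv1 cells in log phase were seeded at 2,000 per well and incubated 72 h. They were then treated with 1, 5 or 10 μM for 14 days, with medium ± compound renewed every 3 days. Colonies were fixed in cold methanol, stained with 0.5% crystal violet and counted microscopically. Run in triplicate; area expressed relative to vehicle (100%) as mean ± SEM of three biological replicates.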

SMILES strings stand for the structures.

For orientation: IC50 means the point on the concentration scale where inhibition reaches its midpoint. Regarding `Cc1ccc(NS(=O)(=O)c2ccc3c(c2)C2OCCC2C(c2c[nH]c4ccccc24)N3)cc1C` (configuration not stated), the half-inhibitory concentration (IC50) with A-375 was > 10 µM; with MDA-MB-231, > 10 µM; in experiment [1] it was 9.2 µM.
Regarding `O=S(=O)(Nc1ccc(C(F)(F)F)c(C(F)(F)F)c1)c1ccc2c(c1)C1OCCC1C(C1CCCCC1)N2` (configuration not stated), the IC50 (in the experiment with A-375; with MDA-MB-231; in experiment [1]) was > 10 µM throughout.
As for `CC1CCC(NS(=O)(=O)c2ccc3c(c2)C2OCCC2C(C2CCCCC2)N3)CC1` (configuration not stated), the IC50 was > 10 µM in the experiment on CWR22R [2], 7.5 µM in the experiment with A-375, 2.4 µM with MDA-MB-231 and 1.9 µM in experiment [1].
`Cc1ccc(S(=O)(=O)Nc2ccc3c(c2)C2OCCC2C(c2ccc(C(=O)C(C)C)cc2)N3)cc1C` (configuration not stated): the IC50 in the experiment on CWR22R [2] is 4 µM; in the experiment on A-375, 2.5 µM; in the experiment on MDA-MB-231, 1.3 µM; in experiment [1], 0.6 µM.
For `CC(=O)c1cccc(NS(=O)(=O)c2ccc3c(c2)C2OCCC2C(c2cccc(C(C)=O)c2)N3)c1` (configuration not stated), in that order: > 10 µM, 2.5 µM, 2.2 µM and 1 µM.
For `CCC(=O)c1cccc(NS(=O)(=O)c2ccc3c(c2)C2OCCC2C(c2ccc(C(=O)C(C)C)cc2)N3)c1` (configuration not stated), the IC50 in the experiment with CWR22R [2] worked out at 3.5 µM; with A-375 it was 1.3 µM; in the experiment on MDA-MB-231 it was 1.9 µM; in experiment [1] it was 1.5 µM.
For `O=S(=O)(Nc1ccc2c(c1)CCCC2)c1ccc2c(c1)C1OCCC1C(C1CCCCC1)N2` (configuration not stated), in that order: > 10 µM, > 10 µM, 2.2 µM and 2.3 µM.
Taken in the same sequence, the figures for `CCc1cccc(NS(=O)(=O)c2ccc3c(c2)C2OCCC2C(c2ccc(C(=O)C(C)C)cc2)N3)c1` (configuration not stated) were 1.1 µM, 3.2 µM, 1.5 µM and 2.1 µM.
As for `Cc1cc(NS(=O)(=O)c2ccc3c(c2)C2OCCC2C(C2CCCCC2)N3)ccc1C(F)(F)F` (configuration not stated), the IC50 in the experiment with A-375 is > 10 µM; in the experiment on MDA-MB-231 it was > 10 µM; in experiment [1] it was 3.3 µM.
In the case of `CN(C)c1cccc(NS(=O)(=O)c2ccc3c(c2)C2OCCC2C(C2CCCCC2)N3)c1` (configuration not stated), the concentration for half-maximal inhibition (IC50) with CWR22R [2] was > 10 µM; in the experiment on A-375, 1.8 µM; in the experiment on MDA-MB-231, 1.1 µM; in experiment [1], 4 µM.
`CC(=O)c1cccc(NS(=O)(=O)c2ccc3c(c2)C2OCCC2C(C2CCCCC2)N3)c1` (configuration not stated): the IC50 with CWR22R [2] is > 10 µM; in the experiment on A-375, 1.1 µM; with MDA-MB-231 it was 1 µM; in experiment [1], 1.5 µM.
For the compound `O=S(=O)(Nc1ccccc1)c1ccc2c(c1)C1OCCC1C(C1CCCCC1)N2` (configuration not stated), the IC50 was > 10 µM in the experiment on A-375, > 10 µM in the experiment on MDA-MB-231 and 2.6 µM in experiment [1].
With `CC(=O)Nc1ccc(C2Nc3ccc(S(=O)(=O)Nc4ccc(C)c(C)c4)cc3C3OCCC23)cc1` (configuration not stated), the IC50 with CWR22R [2] was > 10 µM; with A-375, 8.1 µM; in the experiment with MDA-MB-231, 5.1 µM; in experiment [1], 4.5 µM.
Regarding `O=S(=O)(Nc1ccc(Br)c(Br)c1)c1ccc2c(c1)C1OCCC1C(C1CCCCC1)N2` (configuration not stated), the IC50 was > 10 µM in the experiment on A-375, > 10 µM in the experiment with MDA-MB-231 and 5.1 µM in experiment [1].
On to `CC(=O)c1cccc(S(=O)(=O)Nc2ccc3c(c2)C2OCCC2C(c2ccc(C(=O)C(C)C)cc2)N3)c1` (configuration not stated), for which the IC50 was determined as 7.7 µM with CWR22R [2], 4.7 µM in the experiment on A-375, 2 µM in the experiment with MDA-MB-231 and 0.7 µM in experiment [1].
For `CC(=O)c1ccc(NS(=O)(=O)c2ccc3c(c2)C2OCCC2C(c2ccc(C(=O)C(C)C)cc2)N3)cc1` (configuration not stated), in that order: 3.3 µM, 2 µM, 2.1 µM and 1.5 µM.
For `Cc1ccc(NS(=O)(=O)c2ccc3c(c2)C2OCCC2C(c2ccc4c(c2)CCO4)N3)cc1C` (configuration not stated), in that order: > 10 µM, 4.6 µM, 3.2 µM and > 10 µM.
Take `CC(=O)c1cccc(NS(=O)(=O)c2ccc3c(c2)C2OCCC2C(c2ccc4c(c2)CCO4)N3)c1` (configuration not stated): the IC50 in the experiment on CWR22R [2] stood at 6.3 µM; with A-375, 1.3 µM; in the experiment on MDA-MB-231 it was 1.1 µM; in experiment [1], 7.2 µM.
With `CC(=O)N1CCC(C2Nc3ccc(S(=O)(=O)Nc4ccc(C)c(C)c4)cc3C3OCCC32)CC1` (configuration not stated), the IC50 (with A-375; with MDA-MB-231; in experiment [1]) was > 10 µM throughout.
Take `Cc1ccc(NS(=O)(=O)c2ccc3c(c2)C2OCCC2C(c2ccc(C(=O)C(C)C)cc2)N3)cc1C` (configuration not stated): the IC50 with CWR22R [2] came out at 5.3 µM; in the experiment on A-375 it was 2.2 µM; in the experiment on MDA-MB-231 it was 2.2 µM; in experiment [1], 0.5 µM. Moreover, the inhibition entry in the experiment with CWR22R [3] is “Dose-Dependent Effect”.
Turning to `CN[C@@H](C)C(=O)N[C@H](C(=O)N1CCC[C@H]1C(=O)Nc1snnc1-c1ccccc1)C1CCCCC1` [GDC-0152], the IC50 in experiment [1] was determined as 0.8 µM.
As for `CC(C)C(=O)c1ccc(C2Nc3ccc(S(=O)(=O)Nc4ccc5c(c4)OCO5)cc3C3OCCC23)cc1` (configuration not stated), the IC50 turned out to be 7.9 µM in the experiment on CWR22R [2], 5.9 µM in the experiment on A-375, 3.3 µM in the experiment on MDA-MB-231 and 5.3 µM in experiment [1].
For the compound `CC(=O)c1cccc(NS(=O)(=O)c2ccc3c(c2)C2OCCC2C(c2ccccc2)N3)c1` (configuration not stated), the IC50 was > 10 µM with CWR22R [2], 0.9 µM in the experiment with A-375, 0.9 µM in the experiment with MDA-MB-231 and 1.3 µM in experiment [1].
For `Cc1ccc(NS(=O)(=O)c2ccc3c(c2)C2OCCC2C(C2CCOCC2)N3)cc1C` (configuration not stated), the IC50 with CWR22R [2] was > 10 µM; in the experiment on A-375, 12.1 µM; in the experiment with MDA-MB-231, 3 µM; in experiment [1] it was 1.6 µM.
As to `O=S(=O)(Nc1ccc(Cl)c(Cl)c1)c1ccc2c(c1)C1OCCC1C(C1CCCCC1)N2` (configuration not stated), the half-inhibitory concentration (IC50) was > 10 µM with A-375, > 10 µM in the experiment on MDA-MB-231 and 1.8 µM in experiment [1].
On to `Cc1ccc(NS(=O)(=O)c2ccc3c(c2)C2OCCC2C(C2CCN(C(=O)OC(C)(C)C)CC2)N3)cc1C` (configuration not stated), for which the IC50 is > 10 µM in the experiment with CWR22R [2], 0.7 µM in the experiment on A-375, 1.1 µM in the experiment on MDA-MB-231 and 1.4 µM in experiment [1].
For `Cc1ccc(NS(=O)(=O)c2ccc3c(c2)C2OCCC2C(C2CCCCC2)N3)cc1C` (configuration not stated), in that order: > 10 µM, 9.8 µM, 5.7 µM and 0.8 µM.
Taken in the same sequence, the figures for `CC(C)C(=O)c1ccc(C2Nc3ccc(S(=O)(=O)Nc4cccc(C(C)(C)C)c4)cc3C3OCCC23)cc1` (configuration not stated) were 1.3 µM, 5.1 µM, 2 µM and 6.2 µM.
Taken in the same sequence, the figures for `CC(=O)c1cccc(NS(=O)(=O)c2ccc3c(c2)C2OCCC2C(c2ccc(C(C)C)cc2)N3)c1` (configuration not stated) were > 10 µM, 1.9 µM, 0.6 µM and 0.6 µM.
In the case of `CC(C)C(=O)c1ccc(C2Nc3ccc(S(=O)(=O)Nc4cccc(C(C)C)c4)cc3C3OCCC23)cc1` (configuration not stated), the IC50 was 2.1 µM in the experiment with CWR22R [2], 2.2 µM in the experiment on A-375, 1.1 µM in the experiment on MDA-MB-231 and 6.5 µM in experiment [1].
For `CC(C)C(=O)c1ccc(C2Nc3ccc(S(=O)(=O)Nc4cccc(N(C)C)c4)cc3C3OCCC23)cc1` (configuration not stated), in that order: 0.7 µM, 0.9 µM, 1.6 µM and 7.5 µM.
For `CC(C)[C@@H](CS(=O)(=O)C(C)C)N1C(=O)[C@@](C)(CC(=O)O)C[C@H](c2cccc(Cl)c2)[C@H]1c1ccc(Cl)cc1` [NAVTEMADLIN], in that order: 0.3 µM, 0.6 µM, > 10 µM and 0.9 µM.
On to `CC(C)C(=O)c1ccc(C2Nc3ccc(S(=O)(=O)Nc4ccc5c(c4)COC5=O)cc3C3OCCC23)cc1` (configuration not stated), for which the values for the IC50 (with A-375; with MDA-MB-231; in experiment [1]) were > 10 µM, 3.8 µM and 3.8 µM, respectively.
